CC50, NR and IC50 data for 22 compounds are collected here from ChEMBL document CHEMBL1133718, “Structure-activity relationships and binding mode of styrylquinolines as potent inhibitors of HIV-1 integrase and replication of HIV-1 in cell culture” (J Med Chem, 2000).

A value given as a limit tells only on which side of the number the result lay.

Data set [1] can be described thus: Toxic concentration, estimated by MTT transformation assay. The format is ADME, organism-based, Human immunodeficiency virus 1. Particulars: CEM cells; read-out: TC50 (the source's name). The method, boiled down: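 Cell viability by MTT: MTT solution (7.5 mg/mL, in phosphate buffer) added to infected, drug-treated CEM wells. Incubation 4 h at 37 °C under CO2, formazan dissolved in 10% SDS/10 mM HCl, absorbance read at 570 nm.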

In data set [2] the test system is Human immunodeficiency virus 1. Kind of data set: Antiviral activities against HIV-1 replication in CEM cells and its ability to lower the viral charge supernatants was reported; NR is not reached. Format: functional, organism-based. Particulars: CCRF-CEM. The method, boiled down: (§1)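 CEM cells infected with cell-free HIV-1 ([…] clone, produced by transfecting P4 cells), in triplicate; virus removed 2 h post-infection, then DMSO-dissolved drug added in fresh medium at increasing concentrations. 72 h supernatants infected HeLa-CD4-βGal (P4) reporter cells for 24 h; lysates incubated with CPRG, absorbance at 570 nm. Some cases used p24 antigen ELISA.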

The test system of data set [3] is Human immunodeficiency virus 1. Kind of data set: Inhibitory effect upon disintegration catalyzed by the (50-212) deletion mutant. Format: functional. The method, boiled down: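 Disintegration reaction run with 0.5 pmol D38U3 substrate and 2 pmol of the His-tagged F185K soluble HIV-1 integrase core domain (residues 50-212), expressed and purified recombinantly. Potency is reported as IC50.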

Data set [4] addresses T1, Human immunodeficiency virus type 1 integrase (Human immunodeficiency virus 1, UniProt Q7ZJM1). Kind of data set: Inhibitory activity against HIV-1 Integrase in strand transfer (integration).
In data set [5] the target is T1, Human immunodeficiency virus type 1 integrase. Kind of data set: Inhibitory activity against HIV-1 Integrase in 3'-end- processing. The method, boiled down: (§2)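 3'-processing: 0.5 pmol U5A/U5B annealed duplex with 1 pmol purified recombinant full-length HIV-1 IN in 20 mM Tris pH 7.2, 30 mM NaCl, 10% glycerol, 10 mM DTT, 0.01% NP40, plus 10 mM MnCl2.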
Data set [6] has as its system Human immunodeficiency virus 1. Kind of data set: Antiviral activities against HIV-1 replication in CEM cells and its ability to lower the viral charge supernatants was reported. Conditions: Human immunodeficiency virus 1, CCRF-CEM. Format: functional, organism-based. The method in brief:
as §1

The target in data set [7] is T1, Human immunodeficiency virus type 1 integrase. Kind of data set: Inhibitory activity against Integrase in strand transfer (integration).
Data set [8] shares this target. Put plainly: Inhibitory activity against Integrase in 3'-end- processing. The method, boiled down: as §2
The target is the same in data set [9]. Kind of data set: Inhibitory activity against HIV-1 Integrase in strand transfer (integration) with purified recombinant enzyme.
Data set [10] has the same target. Kind of data set: Inhibitory activity against HIV-1 Integrase in 3'-end- processing with purified recombinant enzyme.

T1 sequence (Q7ZJM1 whole entry): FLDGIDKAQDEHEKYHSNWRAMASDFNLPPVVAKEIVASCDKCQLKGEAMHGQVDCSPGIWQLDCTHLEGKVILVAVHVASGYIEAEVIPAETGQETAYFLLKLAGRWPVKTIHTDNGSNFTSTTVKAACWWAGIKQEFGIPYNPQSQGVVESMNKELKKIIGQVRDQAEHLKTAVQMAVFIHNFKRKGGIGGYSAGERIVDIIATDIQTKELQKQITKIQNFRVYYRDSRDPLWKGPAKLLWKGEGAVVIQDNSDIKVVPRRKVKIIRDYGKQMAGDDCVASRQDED

In the case of `O=C(O)c1ccc2ccc(/C=C/c3ccc([N+](=O)[O-])cc3)nc2c1O`, in data set [1], the CC50 is 43 µM. Besides, the NR result in data set [2] was “Not reached”. Besides, the IC50 (commonly the concentration that inhibits the measured activity by half) in [3] was 2.2 µM; in data set [4] it was 1.7 µM; in [5], 1.2 µM.

For `O=C(O)c1ccc2ccc(/C=C/c3cccnc3)nc2c1O`, the IC50 in data set [6] is greater than 100 µM; in data set [3], 5.1 µM; in data set [4], 11 µM; in data set [5] it was 4.1 µM. In data set [1], the CC50 was greater than 100 µM.

For `COC(=O)c1ccc2ccc(/C=C/c3ccc(O)c(O)c3)nc2c1O`, in [1], the CC50 was 9.2 µM. Moreover, the NR entry in data set [2] is on record as “Not reached”. In addition, the IC50 in [7] and in data set [8] was greater than 100 µM in each case.

Regarding `O=C(O)c1ccc2ccc(/C=C/c3cc(O)cc(O)c3)nc2c1O`, the IC50 was greater than 100 µM in data set [6], 3.2 µM in data set [7] and 3.2 µM in data set [8]. For the same compound, the CC50 in [1] is greater than 100 µM.

With `O=C(O)c1ccc2ccc(/C=C/c3ccsc3)nc2c1O`, the CC50 in [1] was 85 µM. Moreover, the NR entry in data set [2] is listed as “Not reached”. The 50% inhibitory concentration (IC50) worked out at 0.8 µM in [3], 3 µM in data set [4] and 3.4 µM in [5].

Turning to `CC(=O)Nc1ccc(/C=C/c2ccc3ccc(C(=O)O)c(O)c3n2)cc1`, in data set [1], the CC50 is 47 µM. Further, the NR entry in data set [2] was “Not reached”. Moreover, the IC50 was determined as 1.7 µM in data set [3], 1.2 µM in [4] and 1.4 µM in data set [5].

Turning to `O=C(O)c1ccc2ccc(/C=C/c3cc(Br)c(O)c(Br)c3)nc2c1O`, the figures for the IC50 in [4] and in data set [5] were 1.2 µM and 1.3 µM, respectively.

`O=C(O)c1ccc2ccc(/C=C/c3cc(O)c(O)c(O)c3)nc2c1O`: half-maximal inhibition in [6] (IC50) was put at 1.2 µM. Also, the CC50 in data set [1] is 10 µM.

In the case of `Oc1ccc(/C=C/c2ccc3c(Cl)cc(Cl)c(O)c3n2)cc1O`, in data set [1], the CC50 was 17 µM. The NR result in [2] is listed as “Not reached”. The IC50 in data set [7] and in data set [8] was greater than 100 µM in each case.

Compound `O=C(O)c1ccc2ccc(/C=C/c3ccc(O)cc3O)nc2c1O` had an IC50 in data set [6] of 80 µM. Also, the CC50 in [1] was greater than 100 µM.

For `O=C(O)c1ccc2ccc(/C=C/c3ccc(O)cc3)nc2c1O`, the IC50 was 95 µM in [6], 1.6 µM in data set [4] and 1.6 µM in [5]. In data set [1], the CC50 was greater than 100 µM.

With `O=C(O)c1ccc2ccc(/C=C/c3ccc(O)c(O)c3)nc2c1O`, half-maximal inhibition in data set [6] (IC50) was put at 1.3 µM. Besides, in data set [1], the CC50 is greater than 100 µM.

Take `O=C(O)c1ccc2ccc(/C=C/c3ccccc3)nc2c1O`: in data set [1], the CC50 was 31 µM. Besides, the NR entry in [2] is “Not reached”. Further, the IC50 in data set [3] worked out at 3.4 µM; in data set [4], 2.1 µM; in [5], 5.3 µM.

As for `O=C(O)c1ccc2ccc(CCc3ccc(O)c(O)c3)nc2c1O`, the CC50 in data set [1] was 61 µM. The NR entry in [2] is recorded as “Not reached”. Also, the IC50 in data set [7] is 1.5 µM; in [8] it was 2.3 µM.

In the case of `Nc1ccc(/C=C/c2ccc3ccc(C(=O)O)c(O)c3n2)cc1`, the IC50 in data set [6] was found to be 50 µM; in [3], 12 µM; in data set [4], 2.2 µM; in [5], 3.5 µM. Also, the CC50 in data set [1] was 100 µM.

With `COc1cc(/C=C/c2ccc3ccc(C(=O)O)c(O)c3n2)cc(OC)c1O`, the 50% inhibitory concentration (IC50) in [6] is 9 µM; in [4], 4.5 µM; in data set [5], 4.9 µM. Moreover, the CC50 in data set [1] was greater than 100 µM.

For the compound `COc1ccc(/C=C/c2ccc3ccc(C(=O)O)c(O)c3n2)cc1O`, the IC50 came out at 54 µM in data set [6], 3.3 µM in data set [4] and 0.9 µM in [5]. In data set [1], the CC50 is 95 µM.

For the compound `O=C(O)c1ccc2ccc(/C=C/c3ccco3)nc2c1O`, the IC50 in data set [6] is greater than 100 µM; in data set [3], 1.4 µM; in [9], 5.1 µM; in data set [10], 1.9 µM. The CC50 in data set [1] was greater than 100 µM.

As to `COc1cc(/C=C/c2ccc3ccc(C(=O)O)c(O)c3n2)ccc1O`, the IC50 in data set [6] was 3 µM; in [4], 3.7 µM; in [5], 2.8 µM. Also, the CC50 in data set [1] was 95 µM.

As to `O=C(O)c1ccc2ccc(/C=C/c3cc(O)c(O)c(I)c3)nc2c1O`, the IC50 in data set [6] was found to be 6.8 µM; in data set [7], 4.9 µM; in data set [8], 4 µM. For the same compound, the CC50 in data set [1] is greater than 100 µM.

Turning to `Cc1ccc2ccc(C(=O)O)c(O)c2n1`, the IC50 in [6] and in data set [4] was greater than 100 µM in each case. Further, in data set [1], the CC50 was greater than 100 µM.

On to `COc1cc(/C=C/c2ccc3ccc(C(=O)O)c(O)c3n2)cc(O)c1O`, for which the IC50 is 12 µM in data set [6], 1.7 µM in data set [7] and 0.7 µM in [8]. The CC50 in data set [1] is greater than 100 µM.
